Experimental data gathered from unrelated publications.
Protocols differ between the studies behind these lines.
Cell line: K562
Read-out: cell growth or viability

Compound	assay	conditions	measurement	value
CCCCCCCCC1=CC2C=CC=CC1C2C1CCCCC1=O (centres unmarked)	flow cytometry	–	IC50	41 nM
CNC(=O)c1cc(OC)cc2c(N3CCc4c(cc(Cn5ccnc5)cc4-c4cn(C)nc4C(F)(F)F)C3=O)ccnc12	ATP luminescence	5 days	GI50	9700 nM
COc1ccc(C(=O)/C=C/c2ccc3c(c2)OCCO3)cc1S(N)(=O)=O	SRB	10 µM	inhibition	83%
COC(=O)CCC1=CC2C=CC=CC1C2C1CCCCC1=O (centres unmarked)	flow cytometry	–	IC50	62 nM
COc1ccccc1S(=O)(=O)Nc1ccc2c(c1)CN(C)C(=O)N2	ATP luminescence	–	GI50	> 20000 nM
COc1ccc(C(=O)/C=C/c2cccc3ccccc23)cc1S(N)(=O)=O	SRB	48 h	GI50	1700 nM
COc1ccc2nccc(N3CCc4c(cc(Cn5ccnc5)cc4-c4cn(C)nc4C(F)(F)F)C3=O)c2c1	ATP luminescence	5 days	GI50	13000 nM
COc1cccc(Oc2ccccc2NC(=O)CNC(=O)c2cccc3ccccc23)c1	SRB	48 h	GI50	129 nM
